Screens deposited in PubChem by several laboratories.
procasp3 activ – activators of human procaspase-3 | P42574 | recombinant procaspase-3 D3A, Ac-DEVD-pNA absorbance 405 nm | activation, % at 8.5 µM | 330,000 tested, 0.11% active | AID 463141;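 active = activation above the mean of all tested compounds plus 3 SD, cut at about 21% in these data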;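 note: 0% = DMSO alone and 100% = DMSO wells spiked with extra 5 µM PC-3 D3A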
Target sequence (P42574 whole entry D9A/D28A/D175A): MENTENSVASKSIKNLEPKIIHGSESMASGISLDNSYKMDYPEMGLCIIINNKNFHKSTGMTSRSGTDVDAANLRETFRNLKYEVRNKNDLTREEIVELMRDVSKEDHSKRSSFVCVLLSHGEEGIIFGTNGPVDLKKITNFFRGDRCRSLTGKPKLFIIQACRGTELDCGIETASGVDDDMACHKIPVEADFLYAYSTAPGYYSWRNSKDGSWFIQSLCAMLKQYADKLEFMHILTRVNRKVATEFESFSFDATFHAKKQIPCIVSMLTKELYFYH
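Evaluation: percent activation relative to control range; Material: Procaspase-3 D3A mutant, all three cleavage aspartates alanine; Compound: single dose, 8.5 µM nominal compound, 0.8% DMSO; Replication: one well per compound; Signal: absorbance at 405 nm, 0 and 120 min; Schedule: 1 h preincubation plus 2 h reaction at 25 °C.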
ASAP1 inh – blocks human ASAP1-stimulated Arf1 GTP hydrolysis; Q9ULH1; GDP FP detection; inhibition, % at 16.5 µM; 360,000 tested, 0.19% active; in the data active = inhibition above about 25%;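 note: 0% = vehicle with enzyme and substrate and 100% = no enzyme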
LANA-H2A inh – blocks KSHV LANA binding to histone H2A/H2B; Q9QR71; cell-free LANA-H2A/H2B peptide, fluorescence polarization; inhibition, % (no concentration beside the values); 320,000 tested, 0.6% active; in the data active = inhibition mostly above about 10%, no sharp cut-off; inactive = mostly below about 6.7%
proCasp7 act – counter-screen: procaspase-7 (human) activation. P55210. recombinant procaspase-7, Ac-DEVD-pNA absorbance 405 nm; D23A/D198A/D206A triple mutant, cannot self-cleave; scale: DMSO 0, 5 µM enzyme 100. activation, % at 8.5 µM. 330,000 tested, 0.093% active;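 active = percent activation above the screen-wide mean plus 3 SD, cut at about 25% in these data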
Target sequence (P55210 whole entry D23A/D198A/D206A): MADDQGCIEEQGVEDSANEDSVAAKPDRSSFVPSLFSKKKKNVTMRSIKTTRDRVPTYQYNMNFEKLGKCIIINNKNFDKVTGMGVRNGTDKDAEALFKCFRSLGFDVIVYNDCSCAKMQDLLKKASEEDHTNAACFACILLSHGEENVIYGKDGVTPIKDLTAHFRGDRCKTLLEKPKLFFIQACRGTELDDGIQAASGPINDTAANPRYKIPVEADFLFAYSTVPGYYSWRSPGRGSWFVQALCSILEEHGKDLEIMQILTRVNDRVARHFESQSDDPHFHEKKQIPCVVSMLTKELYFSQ
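Replicates: singlicate. Assay system: Procaspase-7 triple mutant (PC-7 D3A). Signal: 405 nm absorbance of p-nitroaniline. Times: 1 h preincubation, 2 h reaction. Buffer or medium: Zinc-free HEPES pH 7.4 with 300 mM NaCl, 0.01% Triton X-100. Also added: DEVD-pNA substrate. Benchmarks: DMSO wells as 0%, DMSO with 5 µM added PC-7 as 100%.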
Yeast superoxide – caloric restriction mimetics inhibiting age-related superoxide in yeast; S. cerevisiae aged cells, superoxide DHE fluorescence; stronger effect = lower value; superoxide response (% of plate mean), % at 10 µM; 330,000 tested, 0.18% active; AID 2690;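 active = superoxide response under a set limit, about three screen SD below normal, cut at about 65% in these data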;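 note: yeast aged for seven days with compound at 30 °C before DHE staining; 100% = average MFI of all compound-treated wells on the plate with controls excluded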
ARFGAP1 inh – inhibitors of rat ARFGAP1; Q62848; Arfgap1-stimulated ARF1 GTP hydrolysis, GDP FP detection; inhibition, % at 16.5 µM; 360,000 tested, 0.26% active;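 active = inhibition above a per-plate limit, mean inhibition of low control wells plus 3 SD, cut at about 25% in these data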;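 note: 0% = DMSO wells with enzyme and 100% = wells lacking Arfgap1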
Target sequence (Q62848 1-136 limits assumed): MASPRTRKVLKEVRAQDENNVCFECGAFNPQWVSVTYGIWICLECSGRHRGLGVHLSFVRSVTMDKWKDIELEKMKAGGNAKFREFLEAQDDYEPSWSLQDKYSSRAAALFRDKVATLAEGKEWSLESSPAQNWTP
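Material: rat Arfgap1 catalytic domain, aa 1-136; also added: human ARF1(Δ1-17)-GTP substrate; compound dosing: one concentration, 16.5 µM, DMSO 1.26%; incubation: GTP hydrolysis reaction 2 h at 25 °C; measured by: Tracer-displacement fluorescence polarization with EDTA stop, 620/688 nm; evaluation: % inhibition from polarization; repeats: one replicate per compound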
Superoxide pick – confirmation of caloric restriction mimetics inhibiting yeast age-related superoxide. shares compounds with Yeast superoxide. S. cerevisiae aging, superoxide DHE fluorescence; stronger effect = lower value. superoxide response (% of plate), % at 10 µM. 850 tested, 1% active;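 active = superoxide signal below 65% of the plate average of sample wells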;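 note: cells aged with compound for 7 days at 30 degrees C before staining; 100% equals mean DHE fluorescence of all compound wells on the plate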
DHE fluor count – counter-screen for compounds affecting DHE oxidation and fluorescence in yeast | S. cerevisiae BY4741, flow cytometry; stronger effect = lower value | fluorescence response, % at 10 µM | shares compounds with Yeast superoxide | 850 tested, under 10 active | AID 435000;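 active = fluorescence response below 15%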;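 note: percent of the mean fluorescence averaged over all compound wells on the plate; lower means stronger quenching of DHE signal or ROS scavenging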
The depositor's hits bear a star; · = no result given; + = active, no number. Compounds with a hit are over-represented: about 1.2% of the library has one in this group of screens.

SMILES | procasp3 activ | ASAP1 inh | LANA-H2A inh | proCasp7 act | Yeast superoxide | ARFGAP1 inh | Superoxide pick | DHE fluor count
Cc1cc(C)n2nc(-c3ccccc3)c(-c3ccccc3)c2n1 | -3 | 4 | -4 | 2 | 93 | -8 | 95 | 92
COc1ccc(/C=C2\SC(N3CCCCC3)=NC2=O)cc1 | -3 | -4 | 4 | 6 | 55* | 3 | 98 | 99
Cc1nnsc1C(=O)NNC(=O)c1ccc(C(F)(F)F)cc1 | -3 | -5 | -2 | -1 | 63* | -8 | 111 | 97
COc1ccc2c(C)cc(SCC(=O)c3ccc4c(c3)OCO4)nc2c1 | -9 | -2 | 5 | -17 | 64* | -8 | 94 | 95
Cc1cc(C)nc(N2CCCC(C(=O)NCc3cccc(C(F)(F)F)c3)C2)n1 (stereo not drawn) | 1 | -14 | 2 | -12 | 108 | 7 | · | ·
O=C(CSc1nc2ccccc2o1)N1CCN(S(=O)(=O)c2ccc3ccccc3c2)CC1 | -3 | -2 | 3 | -3 | 64* | 1 | 111 | 117
CCS(=O)(=O)N1CCc2nc(-c3ccccc3)sc2C1 | -6 | -8 | 2 | 2 | 46* | 9 | 99 | 93
COc1ccccc1CNC(=O)C(C)Sc1ccsc1[N+](=O)[O-] (stereo not drawn) | 7 | -8 | 5 | 8 | 112 | -17 | · | ·
O=C1C(CCc2ccccc2)ON=C(c2cnccn2)N1Cc1ccc(F)cc1 (stereo not drawn) | · | 12 | · | · | · | -2 | · | ·
O=C(CCCOc1ccccc1)Nc1ccc(Cl)cn1 | 3 | 7 | 1 | 4 | 58* | 10 | 96 | 89
C=CCN(c1ccccc1)S(=O)(=O)c1cccc(C(=O)Nc2ncccc2C)c1 | 8 | -4 | 1 | -3 | 90 | 2 | · | ·
CN(CCO)S(=O)(=O)c1ccc2c(c1)C(=NN)c1cc(S(=O)(=O)N(C)CCO)ccc1-2 | -1 | 2 | -5 | 1 | 65* | -3 | 89 | 101
C=CCn1c(C)cc(-c2csc(NCC)n2)c1C | 1 | 13 | 3 | 3 | 109 | 15 | · | ·
CC1CCN(S(=O)(=O)c2ccc(C(=O)Nc3nnc(C4CC4)o3)cc2)CC1 | 10 | -12 | 1 | 4 | 83 | -7 | 87 | 98
COc1cc(C(=O)NCCC(=O)NCCCN2CCCCC2C)cc(OC)c1OC (stereo not drawn) | 3 | · | -3 | 4 | 62* | · | 123 | 112
CCOc1ccc(NC(=O)CN2CCN(CC(=O)Nc3ccc(OC)cc3OC)CC2)cc1 | 2 | 0 | 2 | -10 | 62* | -20 | 107 | 106
Cc1ccc(S(=O)(=O)NC(=O)Nc2cccc(C)n2)cc1 | -1 | -10 | 1 | 15 | 108 | -5 | · | ·
CN(NC(=O)NN)c1ncc(C(F)(F)F)cc1Cl | 1 | 5 | -3 | 0 | 96 | 2 | · | ·
COc1ccc(OC)c(-c2nn(-c3ccccc3)cc2C(=O)N2CCc3ccccc3C2)c1 | -3 | 0 | + | 5 | 96 | 4 | · | ·
CCCn1c2ccc(/C(C)=N\O)cc2c2cc(/C(C)=N/O)ccc21 | -12 | -5 | 5 | -5 | 112 | 11 | 104 | 90
Cc1ccc(-n2c(C)cc(C)c(C#N)c2=O)cc1C | 1 | 5 | 1 | 1 | 62* | 2 | 100 | 103
COc1ccc(NC(=O)CN2CCN(c3ccccn3)CC2)cc1Cl | -10 | -5 | 4 | 12 | 55* | -2 | 99 | 97
Cc1ccc(-c2nc3c(C)cc(Br)cn3c2Cc2ccccc2C(F)(F)F)cc1 | · | 5 | · | · | · | -9 | · | ·
CC(C)(C)NC(=O)c1cccc2c1-c1ccccc1C2=O | -9 | 11 | -5 | 5 | 42* | 0 | 103 | 111
COc1cccc(CNC(=O)Cn2c(=O)c3cccn3c3ccccc32)c1 | 0 | 4 | -4 | 8 | 103 | -2 | · | ·
SMILES | procasp3 activ | ASAP1 inh | LANA-H2A inh | proCasp7 act | Yeast superoxide | ARFGAP1 inh | Superoxide pick | DHE fluor count
CCOc1ccccc1N1CCN(CC(=O)N(C)CC(=O)Nc2ccccc2CC)CC1 | · | -10 | · | · | · | -4 | · | ·
CC1(C)OC(=O)C(=Cc2ccc(-c3ccc(Cl)c(C(=O)O)c3)o2)C(=O)O1 | 10 | -6 | 7 | -10 | 109 | -11 | · | ·
COc1cc(OC)cc(C(=O)O/N=C(\N)c2ccncc2)c1 | 1 | -8 | -3 | 5 | 62* | -2 | 112 | 110
COc1ccccc1C1=NN(C(=O)c2ccccc2)C(c2ccc(Br)cc2)C1 (stereo not drawn) | -14 | -3 | 5 | -3 | 60* | 8 | 101 | 98
CC1=NN(c2ccccc2)C(=O)C1N=Nc1ccccc1 (stereo not drawn) | 0 | 2 | -4 | -3 | 130 | -3 | · | ·
COc1ccc(C(=O)c2ccccc2)c(O)c1 | -2 | 5 | 0 | -3 | 100 | -9 | · | ·
FC(F)(F)c1ccccc1Cc1c(-c2ccco2)nc2c3ccccc3ccn12 | · | -3 | · | · | · | -1 | · | ·
O=C(CSc1nnc(-c2ccc(O)cc2)n1Cc1ccco1)N1CCc2ccccc2C1 | -2 | -2 | -3 | -12 | 60* | 5 | 92 | 92
CC(C)c1ccc(OCCCN2CCC(C(O)(c3ccccc3)c3ccccc3)CC2)cc1 | · | 14 | · | · | · | 1 | · | ·
O=C1C=C(NC2=CC3OC(c4ccccc4)OCC3OC2=O)CCC1 (stereo not drawn) | -28 | -3 | · | -28 | 60* | 12 | 114 | 103
CCOC(=O)C(CC)n1cnc2c(nnn2-c2ccc(C)cc2)c1=O (stereo not drawn) | -2 | 5 | -4 | 6 | 100 | 1 | · | ·
COc1ccc(/C=C/C(=O)NC(=S)NNC(=O)c2ccco2)cc1 | 0 | 3 | -2 | -5 | 165 | -2 | · | ·
Cc1nc2cc(-c3ccc(Br)cc3)[nH]n2c(=O)c1Cl | · | -4 | -2 | · | 101 | -12 | 94 | 90
CCn1ccnc1CN(C)Cc1cn(-c2cc(C)ccc2C)nc1-c1ccccc1 | -4 | 8 | 20* | -1 | 93 | 5 | · | ·
N#Cc1ccc(NC(=O)CN2CCN(c3ccccn3)CC2)cc1 | -7 | -8 | -1 | 2 | 98 | -7 | 97 | 102
